Source: ChEMBL document CHEMBL4725349, “Discovery of First-in-Class Protein Arginine Methyltransferase 5 (PRMT5) Degraders” (J Med Chem, 2020)
The source made the active and inactive calls. No cut-off for these calls is given here.

Experiments:
[1] = target: T1, von Hippel-Lindau disease tumor suppressor/Protein arginine N-methyltransferase 5 (Homo sapiens, UniProt O14744+P40337); assay: Induction of VHL-mediated PRMT5 degradation in human MCF7 cells at 0.2 to 5 uM incubated for 6 days by Western blot analysis; type: cell-based; details: dose microM 0.2-5, time 6.0 day
Outline: (§1)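 MCF-7 cells treated 6 d (0.2, 1 and 5 μM for initial screen, or indicated concentrations). RIPA lysates immunoblotted for PRMT5. Band intensity quantified by densitometry to derive DC50 and Dmax as mean ± SD from three independent experiments; screening blots representative of at least two.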
Target sequence in this assay (O14744 whole entry, looked up): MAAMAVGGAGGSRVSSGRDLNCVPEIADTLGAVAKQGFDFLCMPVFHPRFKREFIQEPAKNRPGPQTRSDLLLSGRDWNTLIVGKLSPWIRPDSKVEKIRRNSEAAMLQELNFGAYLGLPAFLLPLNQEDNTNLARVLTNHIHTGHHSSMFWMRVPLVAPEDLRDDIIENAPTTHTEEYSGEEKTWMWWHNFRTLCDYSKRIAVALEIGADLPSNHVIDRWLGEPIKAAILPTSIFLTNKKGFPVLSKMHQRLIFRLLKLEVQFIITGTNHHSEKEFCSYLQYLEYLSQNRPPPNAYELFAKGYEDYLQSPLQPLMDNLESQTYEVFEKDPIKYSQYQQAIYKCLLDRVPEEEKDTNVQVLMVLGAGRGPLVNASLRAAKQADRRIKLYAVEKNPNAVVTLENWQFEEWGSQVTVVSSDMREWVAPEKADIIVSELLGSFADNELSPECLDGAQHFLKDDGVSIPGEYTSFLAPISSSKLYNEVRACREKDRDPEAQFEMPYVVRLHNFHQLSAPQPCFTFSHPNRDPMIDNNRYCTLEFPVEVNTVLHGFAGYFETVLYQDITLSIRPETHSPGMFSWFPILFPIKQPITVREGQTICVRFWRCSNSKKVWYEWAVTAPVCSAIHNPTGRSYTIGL
Target sequence in this assay (P40337 whole entry, looked up): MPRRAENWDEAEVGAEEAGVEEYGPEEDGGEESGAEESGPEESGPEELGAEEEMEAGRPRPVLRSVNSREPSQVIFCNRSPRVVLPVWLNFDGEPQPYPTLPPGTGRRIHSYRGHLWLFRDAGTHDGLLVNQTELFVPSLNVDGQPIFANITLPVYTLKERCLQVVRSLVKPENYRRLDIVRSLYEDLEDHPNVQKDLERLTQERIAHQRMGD

[2] = target: T1, von Hippel-Lindau disease tumor suppressor/Protein arginine N-methyltransferase 5; assay: Induction of VHL-mediated PRMT5 degradation in human MCF7 cells at 1 to 5 uM incubated for 6 days by Western blot analysis; type: cell-based; details: dose microM 1-5, time 6.0 day; outline: as §1
Target sequence in this assay (O14744 whole entry, looked up): as the sequence (O14744 whole entry, looked up) above
Target sequence in this assay (P40337 whole entry, looked up): as the sequence (P40337 whole entry, looked up) above

[3] = target: T1, von Hippel-Lindau disease tumor suppressor/Protein arginine N-methyltransferase 5; assay: Induction of VHL-mediated PRMT5 degradation in human MCF7 cells assessed as PRMT5 level at 5 uM incubated for 7 days by Western blot analysis relative to control; type: cell-based; details: time 7.0 day
Target sequence in this assay (O14744 whole entry, looked up): as the sequence (O14744 whole entry, looked up) above
Target sequence in this assay (P40337 whole entry, looked up): as the sequence (P40337 whole entry, looked up) above

[4] = Plasma concentration in Swiss albino mouse at 150 mg/kg, ip administered as single dose measured after 12 hrs post dose by LC-MS/MS method; type: ADME, organism-based
Outline: (§2)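 Male Swiss albino mice received one 150 mg/kg IP dose in normal saline. Blood drawn under light isoflurane at 0.25, 0.5, 1, 2, 6 and 12 h, three mice per time point. Plasma acetonitrile-precipitated and quantified by LC-MS/MS (LLOQ 9.25 ng/mL); clinical signs observed.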

[5] = target: T1, von Hippel-Lindau disease tumor suppressor/Protein arginine N-methyltransferase 5; assay: Induction of VHL-mediated PRMT5 degradation in human MCF7 cells assessed as PRMT5 level at 5 uM incubated for 7 days in presence of proteasome inhibitor MG-132 by Western blot analysis relative to control; type: cell-based; details: time 7.0 day
Target sequence in this assay (O14744 whole entry, looked up): as the sequence (O14744 whole entry, looked up) above
Target sequence in this assay (P40337 whole entry, looked up): as the sequence (P40337 whole entry, looked up) above

[6] = target: T1, von Hippel-Lindau disease tumor suppressor/Protein arginine N-methyltransferase 5; assay: Induction of VHL-mediated PRMT5 degradation in human MCF7 cells assessed as PRMT5 level at 5 uM incubated for 7 days in presence of EPZ015666 by Western blot analysis relative to control; type: cell-based; details: time 7.0 day
Target sequence in this assay (O14744 whole entry, looked up): as the sequence (O14744 whole entry, looked up) above
Target sequence in this assay (P40337 whole entry, looked up): as the sequence (P40337 whole entry, looked up) above

[7] = target: von Hippel-Lindau disease tumor suppressor/Methylosome protein WDR77 (Homo sapiens) (UniProt Q9BQA1+P40337); assay: Induction of VHL-mediated WDR77 degradation in human MCF7 cells at 5 uM supplemented with fresh medium containing compound every 2 days for 5 days by LC-MS based LFQ global proteomics analysis; type: cell-based; details: time 5.0 day
Outline: (§3)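 MCF-7 cells given 5 μM compound or DMSO for 5 d, with fresh medium plus compound every 48 h; two biological replicates. Lysis in 8 M urea/50 mM Tris pH 8.0, DTT reduction, iodoacetamide alkylation, overnight trypsin digestion. Peptides run on nanoLC-Q-Exactive HF-X, 130 min gradient. Label-free quantitation; fold changes tested by two-sample t test.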

[8] = system: MCF7; assay: Antiproliferative activity against human MCF7 cells incubated for 6 days by CellTiter-Glo assay; type: functional, cell-based; details: dose microM 0.1-10, time 6.0 day
Outline: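 MCF-7 in DMEM + 10% FBS at 37 °C, 5% CO2. Cells exposed to graded concentrations for 6 d, medium with compound refreshed every other day. CellTiter-Glo luminescence, expressed as viability relative to DMSO control; mean ± SD, n = 3.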

[9] = system: HeLa; assay: Antiproliferative activity against human HeLa cells assessed as reduction in cell viability supplemented with fresh medium containing compound every other day for 6 days by CellTiter-Glo assay; type: functional, cell-based; details: dose microM 0.1-10, time 6.0 day
Outline: (§4)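 HeLa, A549 and A172 grown in DMEM + 10% FBS; Jurkat in RPMI 1640 + 10% FBS; all at 37 °C, 5% CO2. Cells seeded, then treated 6 d with test agent, medium plus compound renewed every other day. Viability read by CellTiter-Glo and normalized to DMSO-treated cells; mean ± SD, n = 3.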

[10] = target: T1, von Hippel-Lindau disease tumor suppressor/Protein arginine N-methyltransferase 5; assay: Induction of VHL-mediated PRMT5 degradation in human HeLa cells at 5 uM incubated for 6 days by Western blot analysis; type: cell-based; details: time 6.0 day
Outline: (§5)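 HeLa, A549, A172 and Jurkat cells exposed to 5 μM for 6 d. Lysis in RIPA buffer with protease inhibitors, then SDS-PAGE, PVDF transfer and immunoblot for PRMT5 with β-actin loading control, ECL detection. Representative of two independent experiments.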
Target sequence in this assay (O14744 whole entry, looked up): as the sequence (O14744 whole entry, looked up) above
Target sequence in this assay (P40337 whole entry, looked up): as the sequence (P40337 whole entry, looked up) above

[11] = target: T1, von Hippel-Lindau disease tumor suppressor/Protein arginine N-methyltransferase 5; assay: Induction of VHL-mediated PRMT5 degradation in human MCF7 cells at 5 uM supplemented with fresh medium containing compound every 2 days for 5 days by LC-MS based LFQ global proteomics analysis; type: cell-based; details: time 5.0 day; outline: as §3
[12] = system: A 172; assay: Antiproliferative activity against human A172 cells assessed as reduction in cell viability supplemented with fresh medium containing compound every other day for 6 days by CellTiter-Glo assay; type: functional, cell-based; details: dose microM 0.1-10, time 6.0 day; outline: as §4
[13] = target: T1, von Hippel-Lindau disease tumor suppressor/Protein arginine N-methyltransferase 5; assay: Induction of VHL-mediated PRMT5 degradation in human MCF7 cells assessed as PRMT5 level at 5 uM incubated for 7 days in presence of VH-298 by Western blot analysis relative to control; type: cell-based; details: time 7.0 day
[14] = target: PRMT5/MEP50 complex (Homo sapiens, UniProt O14744); assay: Inhibition of human PRMT5/MEP50 assessed as reduction in methyltransferase activity using histone 4 peptide as substrate in presence of [3H]SAM incubated for 30 mins; type: protein-complex assay
Outline: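 Radiometric FlashPlate assay tracking transfer of the 3H-methyl group from SAM (1 μM) to biotinylated H4 (1–15) peptide by human PRMT5/MEP50 (5 nM). Compounds were preincubated with enzyme and substrate for 20 min at rt. They were tested at 10 concentrations in threefold serial dilution from 5 μM, in duplicate. IC50 is reported as mean ± SD.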

[15] = target: von Hippel-Lindau disease tumor suppressor/Agrin (Homo sapiens) (UniProt P40337+O00468); assay: Induction of VHL-mediated AGRN degradation in human MCF7 cells at 5 uM supplemented with fresh medium containing compound every 2 days for 5 days by LC-MS based LFQ global proteomics analysis; type: cell-based; details: time 5.0 day; outline: as §3
[16] = target: T1, von Hippel-Lindau disease tumor suppressor/Protein arginine N-methyltransferase 5; assay: Induction of VHL-mediated PRMT5 degradation in human A549 cells at 5 uM incubated for 6 days by Western blot analysis; type: cell-based; details: time 6.0 day; outline: as §5
[17] = Plasma concentration in Swiss albino mouse at 150 mg/kg, ip administered as single dose measured at 2 hrs post dose by LC-MS/MS method; type: ADME, organism-based; outline: as §2
[18] = target: T1, von Hippel-Lindau disease tumor suppressor/Protein arginine N-methyltransferase 5; assay: Induction of VHL-mediated PRMT5 degradation in human MCF7 cells incubated for 6 days by Western blot analysis relative to control; type: cell-based; details: time 6.0 day; outline: as §1
[19] = target: T1, von Hippel-Lindau disease tumor suppressor/Protein arginine N-methyltransferase 5; assay: Induction of VHL-mediated PRMT5 degradation in human MCF7 cells assessed as PRMT5 level at 5 uM incubated for 7 days in presence of neddylation inhibitor MLN4924 by Western blot analysis relative to control; type: cell-based; details: time 7.0 day
[20] = system: A549; assay: Antiproliferative activity against human A549 cells assessed as reduction in cell viability supplemented with fresh medium containing compound every other day for 6 days by CellTiter-Glo assay; type: functional, cell-based; details: dose microM 0.1-10, time 6.0 day; outline: as §4
[21] = target: T1, von Hippel-Lindau disease tumor suppressor/Protein arginine N-methyltransferase 5; assay: Induction of VHL-mediated PRMT5 degradation in human MCF7 cells incubated for 6 days by Western blot analysis; type: cell-based; outline: as §1
[22] = target: T1, von Hippel-Lindau disease tumor suppressor/Protein arginine N-methyltransferase 5; assay: Induction of VHL-mediated PRMT5 degradation in human Jurkat cells at 5 uM incubated for 6 days by Western blot analysis; type: cell-based; details: time 6.0 day; outline: as §5
[23] = target: T1, von Hippel-Lindau disease tumor suppressor/Protein arginine N-methyltransferase 5; assay: Induction of VHL-mediated PRMT5 degradation in human MCF7 cells assessed as recovery of PRMT5 level at 5 uM incubated for 6 days followed by compound wash out and measured up to 48 hrs by Western blot analysis; type: cell-based; details: time 6.0 day
Outline: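 Washout: MCF-7 cells treated 6 d with 5 μM, compound removed, and PRMT5 immunoblotted at 0, 12, 24 and 48 h after washout.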

[24] = Toxicity in Swiss albino mouse assessed as effect on clinical signs at 150 mg/kg, ip; type: organism-based; details: in vivo; outline: as §2
[25] = system: Jurkat; assay: Antiproliferative activity against human Jurkat cells assessed as reduction in cell viability supplemented with fresh medium containing compound every other day for 6 days by CellTiter-Glo assay; type: functional, cell-based; details: dose microM 0.1-10, time 6.0 day; outline: as §4
[26] = target: T1, von Hippel-Lindau disease tumor suppressor/Protein arginine N-methyltransferase 5; assay: Induction of VHL-mediated PRMT5 degradation in human A172 cells at 5 uM incubated for 6 days by Western blot analysis; type: cell-based; details: A 172, time 6.0 day; outline: as §5
[27] = target: T1, von Hippel-Lindau disease tumor suppressor/Protein arginine N-methyltransferase 5; assay: Induction of VHL-mediated PRMT5 degradation in human MCF7 cells assessed as reduction in SDMA level incubated for 6 days by Western blot analysis; type: cell-based; details: dose microM 0.1-3, time 6.0 day
Outline: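 SDMA read-out: MCF-7 cells given 0.1, 0.3, 1 or 3.0 μM for 6 d; global symmetric dimethylarginine detected on western blot with anti-SDMA antibody.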

von Hippel-Lindau disease tumor suppressor/Agrin (Homo sapiens), sequence (O00468 whole entry, looked up): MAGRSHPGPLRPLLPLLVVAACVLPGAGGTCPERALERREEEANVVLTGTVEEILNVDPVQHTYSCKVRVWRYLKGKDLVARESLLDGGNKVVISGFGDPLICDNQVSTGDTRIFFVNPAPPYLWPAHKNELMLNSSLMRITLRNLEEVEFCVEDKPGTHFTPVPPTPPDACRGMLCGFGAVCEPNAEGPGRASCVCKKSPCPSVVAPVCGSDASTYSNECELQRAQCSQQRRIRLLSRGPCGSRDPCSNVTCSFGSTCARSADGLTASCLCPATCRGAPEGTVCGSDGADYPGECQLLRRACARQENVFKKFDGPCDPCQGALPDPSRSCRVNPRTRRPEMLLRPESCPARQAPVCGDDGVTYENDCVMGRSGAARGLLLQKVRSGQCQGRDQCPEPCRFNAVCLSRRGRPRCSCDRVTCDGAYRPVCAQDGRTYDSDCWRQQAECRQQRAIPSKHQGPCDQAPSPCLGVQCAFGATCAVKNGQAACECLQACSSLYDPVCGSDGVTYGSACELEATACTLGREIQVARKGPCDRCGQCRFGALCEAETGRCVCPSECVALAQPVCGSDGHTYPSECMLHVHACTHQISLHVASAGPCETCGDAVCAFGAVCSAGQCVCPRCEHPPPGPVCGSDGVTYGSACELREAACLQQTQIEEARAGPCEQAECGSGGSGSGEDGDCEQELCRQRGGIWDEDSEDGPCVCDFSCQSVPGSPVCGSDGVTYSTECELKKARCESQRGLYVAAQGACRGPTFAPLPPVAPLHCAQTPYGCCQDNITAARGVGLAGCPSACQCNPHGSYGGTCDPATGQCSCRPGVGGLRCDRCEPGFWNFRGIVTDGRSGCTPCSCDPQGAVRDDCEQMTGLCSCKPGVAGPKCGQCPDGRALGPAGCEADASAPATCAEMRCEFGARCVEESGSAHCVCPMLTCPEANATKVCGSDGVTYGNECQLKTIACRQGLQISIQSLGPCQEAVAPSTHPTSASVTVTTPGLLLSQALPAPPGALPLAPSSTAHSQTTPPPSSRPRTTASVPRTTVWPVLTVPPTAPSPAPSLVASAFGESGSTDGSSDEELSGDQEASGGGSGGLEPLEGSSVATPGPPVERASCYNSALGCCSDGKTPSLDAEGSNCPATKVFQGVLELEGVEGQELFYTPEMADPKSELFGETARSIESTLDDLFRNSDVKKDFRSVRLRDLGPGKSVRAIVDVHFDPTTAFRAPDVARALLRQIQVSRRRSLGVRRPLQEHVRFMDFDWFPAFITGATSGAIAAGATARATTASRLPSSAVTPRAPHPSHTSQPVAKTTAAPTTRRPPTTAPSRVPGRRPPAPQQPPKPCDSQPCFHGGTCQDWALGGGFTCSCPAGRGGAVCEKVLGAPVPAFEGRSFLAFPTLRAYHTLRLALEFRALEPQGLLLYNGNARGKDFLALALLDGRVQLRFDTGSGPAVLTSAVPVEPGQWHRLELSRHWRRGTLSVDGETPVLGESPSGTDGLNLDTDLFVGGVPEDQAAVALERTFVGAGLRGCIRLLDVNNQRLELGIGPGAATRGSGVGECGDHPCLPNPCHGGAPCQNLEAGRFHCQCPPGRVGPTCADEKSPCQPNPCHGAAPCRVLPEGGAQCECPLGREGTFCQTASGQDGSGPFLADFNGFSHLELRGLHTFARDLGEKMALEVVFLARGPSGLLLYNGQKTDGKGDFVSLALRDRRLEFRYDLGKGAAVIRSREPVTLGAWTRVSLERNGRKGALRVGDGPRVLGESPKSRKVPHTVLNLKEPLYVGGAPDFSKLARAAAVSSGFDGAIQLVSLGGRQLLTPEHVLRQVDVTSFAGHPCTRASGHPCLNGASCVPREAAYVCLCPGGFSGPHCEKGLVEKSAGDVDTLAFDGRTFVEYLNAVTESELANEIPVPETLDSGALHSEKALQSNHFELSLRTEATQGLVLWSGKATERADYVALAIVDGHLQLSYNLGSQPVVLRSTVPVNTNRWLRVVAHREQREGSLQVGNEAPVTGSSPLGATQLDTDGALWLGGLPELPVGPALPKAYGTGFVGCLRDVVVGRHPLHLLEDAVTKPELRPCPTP
von Hippel-Lindau disease tumor suppressor/Agrin (Homo sapiens), sequence (P40337 whole entry, looked up): as the sequence (P40337 whole entry, looked up) above
PRMT5/MEP50 complex, sequence (O14744 whole entry): as the sequence (O14744 whole entry, looked up) above
PRMT5/MEP50 complex, sequence (Q9BQA1 whole entry, further chain): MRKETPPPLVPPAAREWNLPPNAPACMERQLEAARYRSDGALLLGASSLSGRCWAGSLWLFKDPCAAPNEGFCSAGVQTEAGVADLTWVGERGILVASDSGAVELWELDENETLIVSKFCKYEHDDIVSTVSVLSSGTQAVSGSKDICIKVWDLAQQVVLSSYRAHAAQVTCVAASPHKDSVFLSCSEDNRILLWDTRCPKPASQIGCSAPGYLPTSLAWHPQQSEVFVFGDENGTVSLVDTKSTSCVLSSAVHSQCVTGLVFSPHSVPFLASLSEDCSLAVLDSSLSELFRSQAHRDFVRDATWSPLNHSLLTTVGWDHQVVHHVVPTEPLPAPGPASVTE
von Hippel-Lindau disease tumor suppressor/Methylosome protein WDR77 (Homo sapiens), sequence (P40337 whole entry, looked up): as the sequence (P40337 whole entry, looked up) above
von Hippel-Lindau disease tumor suppressor/Methylosome protein WDR77 (Homo sapiens), sequence (Q9BQA1 whole entry, looked up): as the sequence (Q9BQA1 whole entry, further chain) above

For `Cc1ncsc1-c1ccc(CNC(=O)[C@@H]2C[C@@H](O)CN2C(=O)[C@@H](NC(=O)COCC(=O)N2CC(Nc3cc(C(=O)NC[C@H](O)CN4CCc5ccccc5C4)ncn3)C2)C(C)(C)C)cc1`, the Activity [1] was “inactive”.

With `Cc1ncsc1-c1ccc(CNC(=O)[C@@H]2C[C@@H](O)CN2C(=O)[C@@H](NC(=O)CCCCCCCCCC(=O)N2CC(Nc3cc(C(=O)NC[C@H](O)CN4CCc5ccccc5C4)ncn3)C2)C(C)(C)C)cc1` the Activity [1] was “inactive”.

For `Cc1ncsc1-c1ccc(CNC(=O)[C@@H]2C[C@@H](O)CN2C(=O)[C@@H](NC(=O)COCCOCCOCCOCCOCC(=O)N2CC(Nc3cc(C(=O)NC[C@H](O)CN4CCc5ccccc5C4)ncn3)C2)C(C)(C)C)cc1`, the Activity [2] was “Active”.

For `Cc1ncsc1-c1ccc([C@H](C)NC(=O)[C@@H]2C[C@@H](O)CN2C(=O)[C@@H](NC(=O)COCCOCCOCCOCCOCC(=O)N2CC(Nc3cc(C(=O)NC[C@H](O)CN4CCc5ccccc5C4)ncn3)C2)C(C)(C)C)cc1`, the fold change (FC) [3] was 0.32, the concentration at 12 h [4] was over 100 nM and the fold change (FC) [5] was 0.51. For the same molecule, the fold change (FC) [6] was 0.61, the Activity [7] was “Active” and the Activity [8] was “Dose-dependent effect”. The Activity [9] was “Dose-dependent effect”, the Activity [10] was “Active” and the Activity [11] was “Active”. For the same molecule, the Activity [12] was “Dose-dependent effect”, the fold change (FC) [13] was 0.53 and the IC50 [14] was 18 nM. For the same molecule, the Activity [15] was “Active”, the Activity [16] was “Active” and the concentration at 2 h [17] was 14 µM. The Emax [18] was 74%, the fold change (FC) [19] was 0.59 and the Activity [20] was “Dose-dependent effect”. For the same molecule, the DC50 [21] was 1100 nM, the Activity ([21]; time 6.0 day) was “Dose-dependent effect” and the Activity [22] was “Active”. The Activity [23] was “Active”, the Activity [24] was “Non-Toxic” and the Activity [25] was “Dose-dependent effect”. The Activity [26] was “Active” and the Activity [27] was “Dose-dependent effect”.
